# Screening data deposited in PubChem by The Scripps Research Institute Molecular Screening Center.
# Rows were chosen to be rich in hits. Some 1.7% of all compounds tested hit in one or more screens of this group.
# S1P2 ag: S1P2 receptor agonists, primary screen, cell-based; Sphingosine 1-phosphate receptor 2 (Homo sapiens), O95136; S1P2-expressing cell line, agonist reporter read-out; activation, % at 4.5 µM; 0.46% of 97,000 active; in the data active = activation above about 16%;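 note: 0% = vehicle low control and 100% = maximal reference agonist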
# S1P2 antag: human S1P2 receptor antagonists, primary screen, cell-based; Sphingosine 1-phosphate receptor 2 (Homo sapiens), O95136; cell-based S1P2 antagonist assay, inhibition at 5 uM; inhibition, % at 5 µM; 0.21% of 97,000 active; AID 736, 2007; in the data active = inhibition above about 45%;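 note: CRE beta-lactamase reporter cells expressing human S1P2 stimulated with S1P; 0% = agonist at EC80 alone and 100% = agonist plus reference antagonist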
# GALR2 blocker: GALR2 antagonists in receptor-expressing cells, primary screen. Galanin receptor type 2 (Homo sapiens), O43603. antagonist mode. inhibition, % at 4 µM. 0.39% of 140,000 active; in the data active = inhibition above about 27%;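 note: cells stimulated with galanin 1-16 at roughly its EC80; 0% = agonist challenge control and 100% = basal control without agonist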
# Target sequence (O43603 whole entry, looked up): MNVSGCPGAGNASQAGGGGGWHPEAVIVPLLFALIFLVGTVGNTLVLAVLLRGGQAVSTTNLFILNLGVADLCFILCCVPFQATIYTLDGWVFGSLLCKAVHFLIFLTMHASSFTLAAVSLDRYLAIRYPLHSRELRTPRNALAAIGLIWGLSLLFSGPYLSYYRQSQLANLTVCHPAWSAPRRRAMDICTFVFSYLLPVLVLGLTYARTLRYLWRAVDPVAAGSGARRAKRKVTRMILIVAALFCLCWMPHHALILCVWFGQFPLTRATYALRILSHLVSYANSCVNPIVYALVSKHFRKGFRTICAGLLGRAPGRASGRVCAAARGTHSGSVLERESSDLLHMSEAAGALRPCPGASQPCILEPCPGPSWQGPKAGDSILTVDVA
# GALR2 agonist: GALR2 receptor agonists, primary screen, cell-based; activation, % (no concentration beside the values); 0.48% of 140,000 active; GALR2-expressing cells, agonist activation read-out; in the data active = activation above about 5%, passing the limit was not always enough;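 note: 0% = vehicle buffer wells and 100% = reference agonist at full effect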
# EphB4 ephrin blk: EphB4-ephrin-B2 interaction antagonists, primary screen, biochemical, TNYL-RAW peptide probe, fluorescence polarization | 0.15% of 97,000 active | inhibition, % at 7 µM | EphB4 LBD / TNYL-RAW-Alexa532 peptide | Ephrin type-B receptor 4 (Homo sapiens), P54760;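 active = inhibition above the screen-wide mean inhibition plus 3 SD, cut at about 15% in these data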;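 note: 0% = DMSO wells and 100% = excess unlabeled TNYL-RAW peptide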
# HIV Rev-RRE inh: HIV-1 Rev-RRE binding inhibitors, primary screen, biochemical, FRET, protein-RNA interaction | P05866 | Rev peptide-RRE RNA binding | inhibition, % at 8 µM | 0.79% of 97,000 active;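 active = inhibition above the screen-wide mean plus 3 SD, cut at about 35% in these data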;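 note: 0% = median DMSO wells and 100% = median Neomycin B control wells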
#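 assay system = Cy5-tagged RRE RNA duplex with fluorescein-tagged Rev peptide | incubation = 5 + 15 min at 25 °C | also added = labelled Rev peptide | measure = % inhibition of FRET ratio versus controls | benchmarks = DMSO wells as 0% and neomycin B wells as 100% inhibition | measured by = FRET fluorescence readout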
# GALR2 agon conf: GALR2 agonists, retest of hits, confirmation, cell-based. shares compounds with GALR2 agonist. 10% of 460 active. activation, % at 5.6 µM. GALR2-expressing cells, agonist activation; in the data active = activation above about 8.4%;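 note: 0% = buffer-only vehicle wells and 100% = full reference agonist response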
# BLA activ ctr: activators of NFAT-driven beta-lactamase reporter, confirmation, counter-screen for GALR2 agonist project, CHO NFAT-bla cells, FRET readout. beta-lactamase FRET activation. shares compounds with GALR2 agonist. 10% of 460 active. activation, % at 5.6 µM;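 active = activation above the screen-wide mean activation plus 3 SD, cut at about 8% in these data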;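 note: 0% = DMSO with PBS wells and 100% = thapsigargin positive control wells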
# An asterisk follows results filed as active; . = no result shown.
SMILES,S1P2 ag,S1P2 antag,GALR2 blocker,GALR2 agonist,EphB4 ephrin blk,HIV Rev-RRE inh,GALR2 agon conf,BLA activ ctr
O=C(O)C1CCCN1C(=O)OCc1ccccc1 (stereo not drawn),-1,-15,0,0,6,5,.,.
Cc1ccc(CNC(=O)c2ccc3nc4[nH]c5ccccc5c4nc3c2)cc1,.,.,5,14*,.,.,8.7*,6
COc1ccc(-c2cnnn2-c2ccc(NC(=O)c3ccc(S(=O)(=O)N4CCCCC4)cc3)cc2)cc1OC,.,.,4,4,.,.,.,.
COC(=O)C1CCN(C(=O)COC(=O)Cn2cnnn2)CC1,-3,6,-7,160*,10,11,-1,0
CCc1cc(=O)oc2c(CN3CCN(C)CC3)c(O)c(Cl)cc12,11,-39,-22,12*,-2,2,1,3
C/C(=N\NC(=S)NCCc1ccccc1)c1cccs1,.,.,12,-1,.,.,.,.
CCCCOC(=O)C1=C(C)NC2=C(C(=O)CCC2)C1c1cc(OC)ccc1OC (stereo not drawn),0,17,6,0,1,-1,.,.
CS(=O)(=O)NCCCNc1ccc(Cl)cc1[N+](=O)[O-],-4,1,-2,58*,2,8,-1,-1
CC(CC1C(C#N)=C(N)SC(N)=C1C#N)c1ccccc1 (stereo not drawn),-3,0,-8,-1,-6,32,.,.
OCC(O)CSc1nc(-c2ccccc2)nc2c1CCC2 (stereo not drawn),.,.,12,-1,.,.,.,.
CCOc1cccc(SCc2noc(C(=O)NCCOC)c2C(=O)O)c1,-9,8,-3,59*,8,3,0,1
CCOC(=O)c1cc2cc3ccccc3cc2[nH]1,15,15,4,22*,5,4,4,11*
COc1ccc2nc(SCC(=O)Nc3ccccc3)[nH]c2c1,.,.,11,-1,.,.,.,.
COC(=O)C1CCCN1S(=O)(=O)c1ccc2ccccc2c1 (stereo not drawn),-5,9,-5,-1,2,12,.,.
COc1cccc(CNC(=O)CCS(=O)(=O)c2cccs2)c1,-6,-9,5,-1,2,3,.,.
COc1ccccc1N=C1SCC(=O)N1c1ccccc1OC,.,.,-6,-1,.,.,.,.
CCOC(=O)C1=C(c2ccccc2)N=c2s/c(=C\c3cccc(O)c3)c(=O)n2C1c1cccs1 (stereo not drawn),-9,7,4,-1,-6,9,.,.
COc1ccc(C(=O)c2sc(Nc3cccc(OC)c3)c(C(=O)Nc3cccc(C)c3C)c2N)cc1,-2,6,9,16*,0,3,1,0
Fc1cccc(Cl)c1/C=N/Nc1c(Cl)cncc1Cl,.,.,-10,0,.,.,.,.
CCNc1nc(N)nc(Oc2ccc(OCCOc3ccc(Cl)cc3Cl)nn2)n1,-7,-6,8,2,-5,2,.,.
Cc1cc(C)c2nc(NNC(=O)c3ccc(S(=O)(=O)N4CCCC(C)C4)cc3)sc2c1 (stereo not drawn),.,.,16,18*,.,.,8.2*,-2
CCc1cc2c(CN3CCN(CCO)CC3)cc(=O)oc2cc1O,4,11,-3,11,3,12,1,4
CCNc1ccc(Br)cc(C(=O)/C=C/c2ccc(Cl)cc2)c1=O,.,.,-3,-2,.,.,.,.
CCOC(=O)c1ccc(NC(=O)CCc2ccc(CC)o2)cc1,-2,1,-6,8,1,2,-1,0
COc1ccccc1[C@@H]1C(c2cccc(Cl)c2)=NN(c2ccc(Br)cc2)[C@H]1C(=O)N1CCOC1=O,.,.,-4,18*,.,.,23*,46*
Cc1cccc2sc(NNC(=O)c3ccc(S(=O)(=O)N4CC(C)CC(C)C4)cc3)nc12 (stereo not drawn),.,.,8,33*,.,.,8,-3
